{"data": "Results of several laboratories", "EGFR del752-759": "Epidermal growth factor receptor (EGFR, Homo sapiens, UniProt P00533, del752-759)", "EGFR": "Epidermal growth factor receptor (EGFR, Homo sapiens, UniProt P00533)", "EGFR L858R": "Epidermal growth factor receptor (EGFR, Homo sapiens, UniProt P00533, L858R)", "EGFR L861Q": "Epidermal growth factor receptor (EGFR, Homo sapiens, UniProt P00533, L861Q)", "EGFR L858R/T790M": "Epidermal growth factor receptor (EGFR, Homo sapiens, UniProt P00533, L858R/T790M)", "EGFR del746-750": "Epidermal growth factor receptor (EGFR, Homo sapiens, UniProt P00533, del746-750)", "EGFR A750P/del747-749": "Epidermal growth factor receptor (EGFR, Homo sapiens, UniProt P00533, A750P/del747-749)", "EGFR del747-752/P753S": "Epidermal growth factor receptor (EGFR, Homo sapiens, UniProt P00533, del747-752/P753S)", "note": "Lines come from different studies, so protocols differ."}
{"SMILES": "COc1cnc(Nc2cccc(S(N)(=O)=O)c2)nc1N1CCN(c2ccccc2)C(=O)C1", "target": "EGFR del752-759", "test": "binding, competition with immobilised ligand", "setting": "1 µM", "remaining binding": "100%"}
{"SMILES": "CN(C)c1nccc(-c2cnc3ncccn23)n1", "target": "EGFR del752-759", "test": "binding", "setting": "1 µM", "remaining binding": "100%"}
{"SMILES": "CC(C)(C)c1ccc(-c2nc(CBr)nn2-c2cccc(O)c2)cc1", "target": "EGFR", "test": "cell-free assay, competition with immobilised ligand", "setting": "10 µM", "remaining binding": "85%"}
{"SMILES": "CNC(=O)[C@@H]1CC[C@@H](n2c(-c3ccc4cnccc4c3)nc3ccc(C(=O)NCc4cccc(C(N)=O)c4)cc32)C1", "target": "EGFR L858R", "test": "binding, competition with immobilised ligand", "setting": "1 µM", "remaining binding": "100%"}
{"SMILES": "O=C1CCc2cc(Nc3cc(OC4CCOCC4)c([N+](=O)[O-])cc3Cl)ccc2N1", "target": "EGFR L861Q", "test": "cell-free assay, competition with immobilised ligand", "setting": "1 µM", "remaining binding": "100%"}
{"SMILES": "O=C(c1ccc(Nc2ncc(Cl)c(-c3ccc(Cl)s3)n2)cc1)N1CCC(N2CCCC2)CC1", "target": "EGFR L858R/T790M", "test": "binding, competition with immobilised ligand", "setting": "1 µM", "remaining binding": "49%"}
{"SMILES": "C[C@H]1CCN(c2nccc(-c3cnn4ncccc34)n2)C1", "target": "EGFR", "test": "binding", "setting": "1 µM", "remaining binding": "100%"}
{"SMILES": "CN1CCN(c2ccc(Nc3nccc(-c4cccc([N+](=O)[O-])c4)n3)cc2C(F)(F)F)CC1", "target": "EGFR del752-759", "test": "binding", "setting": "10 µM", "remaining binding": "74%"}
{"SMILES": "O=C(Nc1c[nH]nc1C(=O)NC1CCNCC1)c1cc(F)cc(F)c1", "target": "EGFR del752-759", "test": "binding, competition with immobilised ligand", "setting": "1 µM", "remaining binding": "100%"}
{"SMILES": "C[C@@H]1CN(c2cc(-c3n[nH]c4ccc(OC5(C)CC5)cc34)ncn2)C[C@H](C)O1", "target": "EGFR L858R", "test": "cell-free assay, competition with immobilised ligand", "setting": "0.1 µM", "remaining binding": "82%"}
{"SMILES": "Nc1ncc2c(n1)-c1c([nH]c3ccc(C#CC4CC4)cc13)CCCC2", "target": "EGFR L861Q", "test": "binding, competition with immobilised ligand", "setting": "1 µM", "remaining binding": "92%"}
{"SMILES": "CCN(CC)Cc1cc(Nc2ccnc3cc(Cl)ccc23)ccc1O", "target": "EGFR", "test": "cell-free assay, competition with immobilised ligand", "setting": "0.1 µM", "remaining binding": "100%"}
{"SMILES": "N[C@H]1CCN(c2nccc(-c3cnn4ncccc34)n2)C1", "target": "EGFR", "test": "binding", "setting": "1 µM", "remaining binding": "100%"}
{"SMILES": "O=C(c1ccc(Nc2nccc(-c3cc4ccccc4s3)n2)cc1)N1CCC(N2CCCC2)CC1", "target": "EGFR L861Q", "test": "binding, competition with immobilised ligand", "setting": "1 µM", "remaining binding": "89%"}
{"SMILES": "CN(CCCC(F)(F)F)c1nccc(-c2cnn3ncccc23)n1", "target": "EGFR del746-750", "test": "binding", "setting": "1 µM", "remaining binding": "80%"}
{"SMILES": "O=C(NCCCN1CCOCC1)c1ccc(Nc2ncc(Cl)c(-c3ccc(Cl)s3)n2)cc1", "target": "Epidermal growth factor receptor (EGFR, Homo sapiens, UniProt P00533, T790M)", "test": "binding, competition with immobilised ligand", "setting": "1 µM", "remaining binding": "83%"}
{"SMILES": "CO[C@@H](C)c1c(Nc2ccc([C@H](N(C)C(=O)C3CCS(=O)(=O)CC3)C(F)(F)F)cc2)cnc2cc(Cl)nn12", "target": "EGFR A750P/del747-749", "test": "cell-free assay, competition with immobilised ligand", "setting": "1 µM", "remaining binding": "99%"}
{"SMILES": "O=C(NCC1CCOCC1)c1n[nH]cc1NC(=O)c1c(F)cccc1F", "target": "EGFR A750P/del747-749", "test": "binding, competition with immobilised ligand", "setting": "1 µM", "remaining binding": "96%"}
{"SMILES": "Cc1cnc(Nc2ccc(C(=O)N3CCC(N4CCCC4)CC3)cc2)nc1-c1cc2ccccc2s1", "target": "EGFR A750P/del747-749", "test": "binding, competition with immobilised ligand", "setting": "1 µM", "remaining binding": "72%"}
{"SMILES": "Cc1ccc(NC(=O)c2ccc(CN3CCN(C)CC3)cc2)cc1Nc1nccc(-c2cccnc2)n1", "target": "EGFR", "test": "cell-free assay, competition with immobilised ligand", "setting": "10 µM", "remaining binding": "71%"}
{"SMILES": "CCN1CCN(Cc2ccc(C(=O)Nc3ccc(C)c(Oc4ccc5c(c4)CC(=O)N5)c3)cc2C(F)(F)F)CC1", "target": "EGFR L858R/T790M", "test": "binding, competition with immobilised ligand", "setting": "1 µM", "remaining binding": "90%"}
{"SMILES": "NS(=O)(=O)c1cc(NC(=O)C2(c3ccccc3Cl)CC2)ccc1Oc1cccc(Cl)c1", "target": "EGFR del747-752/P753S", "test": "cell-free assay, competition with immobilised ligand", "setting": "1 µM", "remaining binding": "57%"}
{"SMILES": "O=C(c1ccc(Nc2ncc(Cl)c(-c3cc4ccccc4s3)n2)cc1)N1CCC(N2CCCC2)CC1", "target": "EGFR A750P/del747-749", "test": "binding, competition with immobilised ligand", "setting": "1 µM", "remaining binding": "86%"}
{"SMILES": "COc1ncc2cc3ccccc3nc2c1C#N", "target": "EGFR del752-759", "test": "cell-free assay, competition with immobilised ligand", "setting": "5 µM", "remaining binding": "96%"}
{"SMILES": "CC1CCCN1c1nccc(-c2cnn3ncccc23)n1 (stereo not drawn)", "target": "EGFR del746-750", "test": "binding", "setting": "1 µM", "remaining binding": "75%"}
{"SMILES": "Cc1nccc(COC(=O)N2C[C@@H]3[C@@H](CNC(=O)c4ccc5[nH]nnc5c4)[C@@H]3C2)n1", "target": "EGFR A750P/del747-749", "test": "cell-free assay, competition with immobilised ligand", "setting": "1 µM", "remaining binding": "71%"}
{"SMILES": "Cc1cnn2ncc(-c3ccnc(N(C)C)n3)c2c1", "target": "EGFR L858R", "test": "binding", "setting": "1 µM", "remaining binding": "100%"}
{"SMILES": "COc1cnc(Nc2cccc(S(N)(=O)=O)c2)nc1N1CCN(c2ccccc2)CC1", "target": "EGFR del752-759", "test": "binding, competition with immobilised ligand", "setting": "1 µM", "remaining binding": "94%"}
{"SMILES": "O=C(NCCCN1CCOCC1)c1ccc(Nc2nccc(-c3cc4ccccc4s3)n2)cc1", "target": "EGFR del747-752/P753S", "test": "binding, competition with immobilised ligand", "setting": "1 µM", "remaining binding": "92%"}
{"SMILES": "c1cncc(-c2cccc(Nc3nccc(NC4CCCCC4)n3)c2)c1", "target": "EGFR L861Q", "test": "binding, competition with immobilised ligand", "setting": "10 µM", "remaining binding": "53%"}
{"SMILES": "CCCOc1ccc([C@@H]2[C@@H](C(=O)O)[C@H](c3ccc4c(c3)OCO4)CN2CC(=O)Nc2c(CC)cccc2CC)cc1", "target": "EGFR L861Q", "test": "cell-free assay, competition with immobilised ligand", "setting": "1 µM", "remaining binding": "100%"}
{"SMILES": "COc1ccnn2ncc(-c3ccnc(N(C)C)n3)c12", "target": "EGFR L861Q", "test": "binding", "setting": "1 µM", "remaining binding": "97%"}
{"SMILES": "CNC(=O)c1ccc(Nc2ncc(C(F)(F)F)c(NCc3nccnc3N(C)S(C)(=O)=O)n2)cc1", "target": "EGFR L861Q", "test": "cell-free assay, competition with immobilised ligand", "setting": "0.1 µM", "remaining binding": "100%"}
{"SMILES": "CN1CCN(c2ccc(Nc3nccc(-c4ccccc4)n3)cc2C(F)(F)F)CC1", "target": "EGFR L858R/T790M", "test": "binding", "setting": "10 µM", "remaining binding": "93%"}
{"SMILES": "N#Cc1ccccc1CSc1nnc2c(n1)[nH]c1ccccc12", "target": "EGFR", "test": "binding, competition with immobilised ligand", "setting": "10 µM", "remaining binding": "100%"}
{"SMILES": "COc1cccc(CNC(=O)c2nc3scc(COCc4ccc(C(=O)O)cc4)c3c(=O)[nH]2)c1", "target": "EGFR A750P/del747-749", "test": "cell-free assay, competition with immobilised ligand", "setting": "1 µM", "remaining binding": "76%"}
